Records with an inconclusive call do not appear. Activity calls are given as the source filed them.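 Rule for the calls: active = inhibition of 30% or more at any tested concentration; inactive = the rest, inconclusive results apart.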
target: M17 leucyl aminopeptidase (Plasmodium falciparum 3D7); assay: PfM17LAP leucine aminopeptidase inhibitors, dose response, biochemical, QFRET, set 2 (AID 602216); conditions: recombinant PfM17LAP, H-Leu-NHMec fluorogenic cleavage
How it was run: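 material = purified recombinant Plasmodium falciparum M17 leucine aminopeptidase (rPFM17LAP) | medium = pH 7.5 buffer containing CoCl2 | reagent = 0.1 mM H-Leu-NHMec as fluorogenic peptide substrate | times = 90 min reaction | technique = Substrate-cleavage fluorescence | read-out = IC50 from four-parameter logistic fit, limits fixed 0–100% inhibition | benchmarks = full reaction and no-enzyme wells | repeats = triplicate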

| SMILES | IC50 [nM] |
| --- | --- |
| CN(O)C(=O)Cc1ccc(OCc2ccccc2)cc1 | 20600 |
| CC(C)(C(=O)NO)c1ccccc1 | 60300 |
| CCCCOc1ccc(CC(=O)N(C)O)cc1 | 18000 |
| CCCCOc1ccc(CNc2c(N(C)O)c(=O)c2=O)cc1 | 33200 |

Next, values leading:

| IC50 [nM] | SMILES |
| --- | --- |
| 630 | O=C(Cc1ccc(OCc2ccccc2)cc1)NO |
| 1920 | CCCCCCCCCC(=O)NO |
| 3300 | CCCCOc1ccc(C(=O)NO)cc1 |
| 2300 | CCCCOc1ccc(CCC(=O)NO)cc1 |
| 410 | CCCCOc1ccc(CC(=O)NO)cc1 |
| 980 | Cc1ccc(CC(=O)NO)cc1 |
| 9080 | O=C(NO)c1cccc2ccccc12 |
| 410 | O=C(Cc1ccc(Oc2ccccc2)cc1)NO |
| 740 | CCOc1ccc(CC(=O)NO)cc1 |
| 950 | CC(C)COc1ccc(CC(=O)NO)cc1 |
| 540 | COc1ccc(CC(=O)NO)cc1 |
| 2850 | COc1ccc(CCCC(=O)NO)cc1 |
| 380 | CCCCc1ccc(CC(=O)NO)cc1 |
| 180 | O=C(Cc1ccc2c(c1)CCCC2)NO |

same assay, conditions: recombinant PfM17LAP, H-Leu-NHMec fluorogenic cleavage; at 1.56 µM (top of the series)

| inhibition | SMILES |
| --- | --- |
| inactive | COC(=O)Cc1ccc(OCCN(C)C)cc1 |

same assay, conditions: recombinant PfM17LAP, H-Leu-NHMec fluorogenic cleavage; at 100 µM (top of the series)

| inhibition | SMILES |
| --- | --- |
| inactive | CCCCOc1ccc(CC(=O)O)cc1 |
| inactive | CCC(C)Oc1ccc(CC(=O)OC)cc1 (stereo not drawn) |
| inactive | CCCOc1ccc(CC(=O)OC)cc1 |
| inactive | COC(=O)Cc1ccc(OCC(C)C)cc1 |

From PubChem BioAssay AID602216 (Southern Research Specialized Biocontainment Screening …, 2012)
